Source: PubChem BioAssay (The Scripps Research Institute Molecular Screening Center)
Sampled rows, rich in hits. Any-hit rate of the full collection: about 2.6%.
OX1R antag-1: blocks the human orexin 1 receptor; O43613; OX1R-expressing cells, FRET antagonist read-out; inhibition, % at 6.6 µM; 1.8% of 330,000 active; AID 485270; in the data active = inhibition mostly above about 38%, no sharp cut-off; inactive = mostly below about 40%
CHO parental Ca: signal in parental CHO cells, OX1R antagonist counter-screen | parental CHO-K1, ATP-induced calcium, Fluo-8 fluorescence | inhibition, % at 5.6 µM | 0.63% of 330,000 active | AID 463079;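 active = inhibition above that plate's mean sample inhibition plus 3 SD, cut at about 26% in these data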
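Test system: parental CHO cells; detection: calcium-sensitive Fluo-8 fluorescence; evaluation: percent inhibition of calcium signal; also added: ATP as calcium-mobilizing challenge; repeats: one well per compound; control set: ATP-challenged DMSO wells low, unchallenged DMSO wells high; compound: single nominal dose of 5.6 µM per compound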
OXTR potentiate: potentiates the human oxytocin receptor response. CHO-OTR cells, Fluo-8 calcium fluorescence, potentiator mode; 0% = oxytocin EC15, 100% = EC100. 0.061% of 320,000 active. P30559. AID 2445. activation, % at 3 µM;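 active = activation above that plate's cutoff, the mean activation of tested compounds plus 3 SD, cut at about 6.6% in these data, passing the limit was not always enough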
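Dosing: Single dose, 3.0 µM nominal final compound concentration | Material: Human OTR in CHO cells | Technique: Kinetic Fluo-8 calcium fluorescence | Benchmarks: EC15 oxytocin alone as 0%, 75 nM oxytocin as 100% | Probe or stimulus: Oxytocin at about EC15, sub-maximal agonist stimulus | Incubation: Compound 6 min at room temperature before oxytocin, 100 s read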
OX1R antag-2: antagonists of human orexin 1 receptor. 0.43% of 330,000 active. O43613. CHO/OX1R cells, Fluo-8 calcium fluorescence, orexin A. inhibition, % at 5 µM. AID 434989;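 active = inhibition above its plate's threshold, mean inhibition of all tested compounds on the plate plus 3 SD, cut at about 37% in these data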
V1aR counter: counter-screen for oxytocin receptor agonists: human V1a receptor agonists; CHO-V1R cells, Fluo-8 calcium fluorescence, agonist mode; 0% DMSO, 100% 3 nM vasopressin; activation, % at 3 µM; 0.25% of 320,000 active; AID 2797;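 active = activation above the mean activation of all tested compounds plus 3 SD, per screening run, cut at about 20% in these data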;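 also: signal is peak over basal fluorescence ratio across a 100 second FLIPR read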
Target sequence (P37288 whole entry, looked up): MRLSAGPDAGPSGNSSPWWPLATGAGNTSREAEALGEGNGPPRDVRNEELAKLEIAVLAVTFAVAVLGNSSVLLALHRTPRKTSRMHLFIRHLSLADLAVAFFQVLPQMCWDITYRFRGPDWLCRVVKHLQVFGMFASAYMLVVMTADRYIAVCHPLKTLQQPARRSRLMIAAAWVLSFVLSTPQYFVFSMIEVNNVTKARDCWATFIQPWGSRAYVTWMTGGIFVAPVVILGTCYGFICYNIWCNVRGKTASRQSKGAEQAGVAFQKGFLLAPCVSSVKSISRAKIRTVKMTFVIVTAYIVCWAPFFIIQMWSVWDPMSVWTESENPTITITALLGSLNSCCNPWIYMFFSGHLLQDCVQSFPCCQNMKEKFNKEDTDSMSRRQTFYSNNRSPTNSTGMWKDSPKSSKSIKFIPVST
OXTR ag: agonists of human oxytocin receptor | activation, % at 3 µM | 0.32% of 320,000 active | CHO-OTR cells, Fluo-8 calcium fluorescence; normalized: DMSO 0%, oxytocin 100% | P30559;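 active = activation above the mean of all tested compounds plus 3 SD, cutoff set per screening run, cut at about 20% in these data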;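 also: peak over basal fluorescence ratio from a 100 s FLIPR kinetic read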
OX1R Fluo8 conf: OX1R (human) antagonism, confirmed; shares compounds with OX1R antag-2; CHO/OX1R cells, orexin A calcium Fluo-8 fluorescence; inhibition, % at 5 µM; 38% of 1,100 active; AID 492963; in the data active = inhibition above about 29%
CHO Ca counter: signal in parental CHO cells, OX1R antagonist counter-screen. shares compounds with OX1R antag-2. parental CHO-K1, ATP-induced calcium, Fluo-8 fluorescence. inhibition, % at 5.6 µM. 9.3% of 1,100 active. AID 492965;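 active = inhibition above a per-plate limit, the mean inhibition of that plate's test compounds plus 3 SD, cut at about 25% in these data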
OX1R HTRF confirm: confirmation of human orexin 1 receptor antagonists, HTRF format; shares compounds with OX1R antag-1; inhibition, % at 6.6 µM; OX1R-expressing cells, HTRF antagonist assay; 49% of 1,800 active; in the data active = inhibition above about 55%;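 also: CHO cells expressing OX1R stimulated with orexin A at about EC80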
CHO-K1 HTRF cnt: signal in parental CHO-K1 cells, OX1R antagonist counter-screen | shares compounds with OX1R antag-1 | HTRF counterscreen | inhibition, % at 6.6 µM | 48% of 1,800 active; in the data active = inhibition above about 17%
Hits are given with their value; . = inactive; / = no result shown.

SMILES	OX1R antag-1	CHO parental Ca	OXTR potentiate	OX1R antag-2	V1aR counter	OXTR ag	OX1R Fluo8 conf	CHO Ca counter	OX1R HTRF confirm	CHO-K1 HTRF cnt
Cc1ccsc1/C=N/NC(=O)C1CC(=O)N(c2ccccc2)C1 (stereo not given)	.	.	.	.	.	.	/	/	/	/
COc1cccc(OC)c1C(=O)Nc1cccc(-n2cnnn2)c1	88	.	.	.	.	.	.	.	80	.
Cc1cccc(NC(=O)NNC(=O)c2cc(-c3ccccc3Cl)nc3ccccc23)c1	83	.	.	44	.	.	38	.	92	.
CCOc1ccccc1NC(=O)c1ccccc1-c1nc(-c2ccccc2OC)no1	87	.	.	45	.	.	.	.	.	.
COc1ccc2oc(C(=O)Nc3nc4ccccc4[nH]3)c(C)c2c1	53	.	.	.	.	.	.	.	.	.
COc1ccc(N=Nc2[nH]c3ccc(C)cc3c2O)cc1	.	.	.	.	.	.	/	/	/	/
O=C(Nc1ccc2nn(-c3ccccc3)nc2c1)c1cccs1	83	.	.	.	.	.	.	.	55	.
Cc1ccn2cc(C(=O)Nc3ccc4c(c3)OCCO4)nc2c1	88	.	.	.	.	.	.	.	74	.
Cc1ccc2nc(NC(=O)CN3C(=O)NC4(CCCCC4)C3=O)sc2c1	.	.	.	.	.	.	/	/	/	/
COc1ccc(NC(=O)c2cc3c([nH]c4ccccc43)c(C)n2)cc1	96	.	.	.	.	.	.	.	.	.
Cc1cccc(CC(Cc2nc3ccccc3[nH]2)c2nc3ccccc3[nH]2)c1 (stereo not given)	.	.	.	.	.	.	.	.	/	/
N#C/C(=N\Nc1ccc(S(=O)(=O)N2CCCCC2)cc1)C(N)=S	.	.	.	.	.	.	/	/	/	/
Cc1cc(N/N=C/c2ccccc2O)nc(-c2ccccc2O)n1	90	.	.	54	.	.	.	.	.	.
CC(=O)Nc1ccc(-c2nnc(SCC(=O)Nc3ccc4c(c3)oc3ccccc34)n2C)cc1	.	.	.	.	.	.	.	.	/	/
COc1ccccc1C(=O)NCCC(=O)Nc1cccc(S(=O)(=O)N2CCCC2)c1	.	.	.	.	.	.	/	/	/	/
O=C(CN1C(=O)NC(c2ccccc2)(c2ccccc2)C1=O)NCCc1ccc(F)cc1	69	.	.	.	.	.	31	.	56	.
Cc1cc(C(F)(F)F)nc(SCC(=O)Nc2c(C)n(C)n(-c3ccccc3)c2=O)n1	.	.	.	.	.	.	/	/	/	/
CCN(CC)c1ccc(/C=C(\C#N)c2ccccn2)cc1	80	.	.	.	.	.	.	.	90	.
CN1CCC/C1=C/C=C1\SC(=S)NC1=O	80	.	.	.	24	46	33	32	.	98
CCCSc1nc2c3c(sc2c(=O)[nH]1)CC(C)(CC)OC3 (stereo not given)	.	.	.	.	.	.	/	/	/	/
CCn1c(SCC(=O)Nc2sc3c(c2C#N)CCC(C(C)(C)C)C3)nnc1-c1ccco1 (stereo not given)	.	.	.	.	.	.	/	/	/	/
O=S(=O)(NCCOc1ccccc1Cl)c1ccc2oc3ccccc3c2c1	99	.	.	55	.	.	.	.	66	.
CC(C)(C)CC(C)(C)N=C1NS(=O)(=O)c2cc([N+](=O)[O-])ccc21	.	.	.	.	.	.	/	/	/	/
COc1cc(NC(=O)CN2C(=O)C(C)N(c3ccc(C)cc3)C2=O)cc(OC)c1 (stereo not given)	.	.	.	.	.	.	/	/	/	/
CCNc1nc2c(c(=O)[nH]c(=O)n2C)n1CCCc1ccccc1	.	.	.	.	.	.	.	.	/	/
SMILES	OX1R antag-1	CHO parental Ca	OXTR potentiate	OX1R antag-2	V1aR counter	OXTR ag	OX1R Fluo8 conf	CHO Ca counter	OX1R HTRF confirm	CHO-K1 HTRF cnt
Cc1ccc(NC2CCCN(C(=O)c3cccc(-c4ncc[nH]4)c3)C2)cc1C (stereo not given)	93	.	.	.	.	.	65	.	92	.
CSc1cccc(NC(=O)C2CCCN2S(=O)(=O)c2ccc(Br)s2)c1 (stereo not given)	89	.	.	98	.	.	93	.	91	.
COc1ccc(C(=O)NNC(=O)C(=O)Nc2cccc3ccccc23)cc1	.	.	.	.	.	.	.	.	/	/
Cc1cc(SCC(=O)OC(C)C(=O)N(C)c2ccccc2)nc2ccccc12 (stereo not given)	38	.	.	48	.	.	.	.	61	.
COc1nccnc1NS(=O)(=O)c1ccc(N=Cc2c(C)[nH]n(-c3ccc(Cl)cc3)c2=O)cc1	.	.	.	.	.	.	/	/	/	/
Cc1ccc2c(c1)c1nc3ccccc3nc1n2CCN1CCOCC1	.	.	.	.	.	.	/	/	/	/
O=C(c1ccc2ccccc2c1)C1CCCN(S(=O)(=O)c2cccnc2)C1 (stereo not given)	.	.	.	.	.	.	.	.	/	/
CCOC(=O)c1ccc2[nH]c3c(c2c1)CCCC3	78	.	.	.	.	.	.	.	.	.
CNC(=O)C1CN(C(=O)c2cccc(S(=O)(=O)N3c4ccccc4CC3C)c2)c2ccccc2O1 (stereo not given)	40	.	.	.	.	.	.	.	59	.
Fc1ccc2nc3[nH]c4ccccc4c3nc2c1	98	.	.	.	.	.	.	.	64	.
COc1cccc(NC(=O)C2CCN(S(=O)(=O)c3ccc4c(c3)C(C)(C)C(=O)N4C)CC2)c1	.	.	.	.	.	.	/	/	/	/
CCCn1c2c(c(=N)c3c1CCC3)CCC2	.	.	.	.	.	.	/	/	/	/
COc1ccc(N2CCN(C(=O)CSc3ccc([N+](=O)[O-])cc3)CC2)cc1	.	.	.	.	.	.	.	.	/	/
CCCCCCCC(=O)Nc1ccc(C(=O)N/N=C/c2cccc([N+](=O)[O-])c2)cc1	.	.	.	.	.	.	/	/	/	/
